Source: ChEMBL document CHEMBL5346932, “Structure-activity relationships of actively FhuE transported rifabutin derivatives with potent activity against Acinetobacter baumannii” (Eur J Med Chem, 2023)
In brackets after ≈: the same amount, converted by molar mass. Activity calls are given as the source filed them. The rule behind the calls is not given here.

What was measured:
Assay type in all cases: functional
Acinetobacter baumannii [1] = assay: Antibacterial activity against Acinetobacter baumannii HUMC1 harboring FhuE deletion mutant assessed as bacterial growth inhibition incubated for 20 hrs by CLSI based microbroth dilution method
Summary of the method: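 Microbroth dilution per CLSI in RPMI 1640 + 10% FCS (in place of CAMHB). Compounds as 2-fold serial dilutions; inoculum 5×10^5 CFU/mL of previously described HUMC1-derived mutant strains. Incubated static at 35 °C for 20 h. MIC read visually as lowest concentration preventing visible growth.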

Staphylococcus aureus = assay: Antibacterial activity against Staphylococcus aureus USA300 UAMS-1625 assessed as bacterial growth inhibition incubated for 20 hrs by CLSI based microbroth dilution method
Summary of the method: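 CLSI broth microdilution in CAMHB against S. aureus USA300 UAMS-1625. Compounds in 2-fold dilution series; inoculum 5×10^5 CFU/mL. Incubated without shaking at 35 °C for 20 h. MIC read visually as the lowest concentration preventing visible growth. Fold changes are relative to the rifabutin MIC.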

Acinetobacter baumannii [2] = assay: Antibacterial activity against Acinetobacter baumannii HUMC1 cultured in RPMI 1640 medium supplemented with 10% FCS assessed as bacterial growth inhibition incubated for 20 hrs by CLSI based microbroth dilution method
Summary of the method: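 CLSI broth microdilution in RPMI 1640 + 10% FCS in place of CAMHB. Compounds in 2-fold dilution series; inoculum 5×10^5 CFU/mL. Plates held static at 35 °C for 20 h. MIC read visually as the lowest concentration with no visible growth. […] is the reciprocal of this MIC.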

[3] = Acinetobacter baumannii, HUMC1, 20 h, read-out: MIC

Compound | MIC (Acinetobacter baumannii [2]; [3]) | further results
CO[C@H]1/C=C/O[C@@]2(C)Oc3c(C)c(O)c4c(c3C2=O)C2=NC3(CCN(CCC(C)C)CC3)NC2=C(NC(=O)/C(C)=C\C=C\[C@H](C)[C@H](O)[C@@H](C)[C@@H](O)[C@@H](C)[C@H](OC(C)=O)[C@@H]1C)C4=O | 0.016 µg/mL (≈ 0.0186 µM) | MIC (Acinetobacter baumannii [1]): 0.5 µg/mL (≈ 0.581 µM); Activity (Staphylococcus aureus): Active
CCCCN1CCC2(CC1)N=C1C(=C3NC(=O)/C(C)=C\C=C\[C@H](C)[C@H](O)[C@@H](C)[C@@H](O)[C@@H](C)[C@H](OC(C)=O)[C@H](C)[C@@H](OC)/C=C/O[C@@]4(C)Oc5c(C)c(O)c(c1c5C4=O)C3=O)N2 | 0.004 µg/mL (≈ 0.00472 µM) | Activity (Staphylococcus aureus): Active
CO[C@H]1/C=C/O[C@@]2(C)Oc3c(C)c(O)c4c(c3C2=O)C2=NC3(CCN(C5CCN(C)CC5)CC3)NC2=C(NC(=O)/C(C)=C\C=C\[C@H](C)[C@H](O)[C@@H](C)[C@@H](O)[C@@H](C)[C@H](OC(C)=O)[C@@H]1C)C4=O | 0.25 µg/mL (≈ 0.282 µM) | –
CO[C@H]1/C=C/O[C@@]2(C)Oc3c(C)c(O)c4c(c3C2=O)C2=NC3(CCN(C5CCCC5)CC3)NC2=C(NC(=O)/C(C)=C\C=C\[C@H](C)[C@H](O)[C@@H](C)[C@@H](O)[C@@H](C)[C@H](OC(C)=O)[C@@H]1C)C4=O (stereo in doubt; form 2) | – | MIC (Acinetobacter baumannii [2]; 20 h): 0.004 µg/mL (≈ 0.00466 µM)
CO[C@H]1/C=C/O[C@@]2(C)Oc3c(C)c(O)c4c(c3C2=O)C2=NC3(CCN(C5CCOCC5)CC3)NC2=C(NC(=O)/C(C)=C\C=C\[C@H](C)[C@H](O)[C@@H](C)[C@@H](O)[C@@H](C)[C@H](OC(C)=O)[C@@H]1C)C4=O | 0.008 µg/mL (≈ 0.00914 µM) | –
CO[C@H]1/C=C/O[C@@]2(C)Oc3c(C)c(O)c4c(c3C2=O)C2=NC3(CCN(Cc5ccccc5)CC3)NC2=C(NC(=O)/C(C)=C\C=C\[C@H](C)[C@H](O)[C@@H](C)[C@@H](O)[C@@H](C)[C@H](OC(C)=O)[C@@H]1C)C4=O | 0.125 µg/mL (≈ 0.142 µM) | Activity (Staphylococcus aureus): Active
CO[C@H]1/C=C/O[C@@]2(C)Oc3c(C)c(O)c4c(c3C2=O)C2=NC3(CCN([C@H]5CCCO5)CC3)NC2=C(NC(=O)/C(C)=C\C=C\[C@H](C)[C@H](O)[C@@H](C)[C@@H](O)[C@@H](C)[C@H](OC(C)=O)[C@@H]1C)C4=O | 0.016 µg/mL (≈ 0.0186 µM) | –
CO[C@H]1/C=C/O[C@@]2(C)Oc3c(C)c(O)c4c(c3C2=O)C2=NC3(CCN(CC5CCCCC5)CC3)NC2=C(NC(=O)/C(C)=C\C=C\[C@H](C)[C@H](O)[C@@H](C)[C@@H](O)[C@@H](C)[C@H](OC(C)=O)[C@@H]1C)C4=O (stereo in doubt; form 1) [listing 1 of 2 here] | 0.06 µg/mL (≈ 0.0676 µM) | –
CO[C@H]1/C=C/O[C@@]2(C)Oc3c(C)c(O)c4c(c3C2=O)C2=NC3(CCN(C5CCCC(C)C5)CC3)NC2=C(NC(=O)/C(C)=C\C=C\[C@H](C)[C@H](O)[C@@H](C)[C@@H](O)[C@@H](C)[C@H](OC(C)=O)[C@@H]1C)C4=O (some centres undefined) | 0.03 µg/mL (≈ 0.0338 µM) | –
CO[C@H]1/C=C/O[C@@]2(C)Oc3c(C)c(O)c4c(c3C2=O)C2=NC3(CCN(CC#N)CC3)NC2=C(NC(=O)/C(C)=C\C=C\[C@H](C)[C@H](O)[C@@H](C)[C@@H](O)[C@@H](C)[C@H](OC(C)=O)[C@@H]1C)C4=O | 0.25 µg/mL (≈ 0.301 µM) | –
CO[C@H]1/C=C/O[C@@]2(C)Oc3c(C)c(O)c4c(c3C2=O)C(=N)C(N)=C(NC(=O)/C(C)=C\C=C\[C@H](C)[C@H](O)[C@@H](C)[C@@H](O)[C@@H](C)[C@H](OC(C)=O)[C@@H]1C)C4=O | 0.5 µg/mL (≈ 0.704 µM) | –
COC(=O)[C@@H](C)N1CCC2(CC1)N=C1C(=C3NC(=O)/C(C)=C\C=C\[C@H](C)[C@H](O)[C@@H](C)[C@@H](O)[C@@H](C)[C@H](OC(C)=O)[C@H](C)[C@@H](OC)/C=C/O[C@@]4(C)Oc5c(C)c(O)c(c1c5C4=O)C3=O)N2 | 0.125 µg/mL (≈ 0.143 µM) | MIC (Acinetobacter baumannii [1]): 0.5 µg/mL (≈ 0.57 µM)
CO[C@H]1/C=C/O[C@@]2(C)Oc3c(C)c(O)c4c(c3C2=O)C2=NC3(CCN(C(C)=O)CC3)NC2=C(NC(=O)/C(C)=C\C=C\[C@H](C)[C@H](O)[C@@H](C)[C@@H](O)[C@@H](C)[C@H](OC(C)=O)[C@@H]1C)C4=O | 4 µg/mL (≈ 4.8 µM) | –
COC(=O)CN1CCC2(CC1)N=C1C(=C3NC(=O)/C(C)=C\C=C\[C@H](C)[C@H](O)[C@@H](C)[C@@H](O)[C@@H](C)[C@H](OC(C)=O)[C@H](C)[C@@H](OC)/C=C/O[C@@]4(C)Oc5c(C)c(O)c(c1c5C4=O)C3=O)N2 | – | MIC (Acinetobacter baumannii [1]): 0.5 µg/mL (≈ 0.579 µM); MIC (Acinetobacter baumannii [2]; Acinetobacter baumannii, HUMC1, read-out: MIC): 0.5 µg/mL (≈ 0.579 µM)
CO[C@H]1/C=C/O[C@@]2(C)Oc3c(C)c(O)c4c(c3C2=O)C2=NC3(CCOCC3)NC2=C(NC(=O)/C(C)=C\C=C\[C@H](C)[C@H](O)[C@@H](C)[C@@H](O)[C@@H](C)[C@H](OC(C)=O)[C@@H]1C)C4=O | 2 µg/mL (≈ 2.53 µM) | –
CO[C@H]1/C=C/O[C@@]2(C)Oc3c(C)c(O)c4c(c3C2=O)C2=NC3(CCCCC3)NC2=C(NC(=O)/C(C)=C\C=C\[C@H](C)[C@H](O)[C@@H](C)[C@@H](O)[C@@H](C)[C@H](OC(C)=O)[C@@H]1C)C4=O | 0.125 µg/mL (≈ 0.158 µM) | MIC (Acinetobacter baumannii [1]): 0.5 µg/mL (≈ 0.633 µM)

Compound | MIC (Acinetobacter baumannii [2]; [3]) | further results
C#CCN1CCC2(CC1)N=C1C(=C3NC(=O)/C(C)=C\C=C\[C@H](C)[C@H](O)[C@@H](C)[C@@H](O)[C@@H](C)[C@H](OC(C)=O)[C@H](C)[C@@H](OC)/C=C/O[C@@]4(C)Oc5c(C)c(O)c(c1c5C4=O)C3=O)N2 | 0.008 µg/mL (≈ 0.00965 µM) | –
CO[C@H]1/C=C/O[C@@]2(C)Oc3c(C)c(O)c4c(c3C2=O)C2=NC3(CCN(CC5CCCCC5)CC3)NC2=C(NC(=O)/C(C)=C\C=C\[C@H](C)[C@H](O)[C@@H](C)[C@@H](O)[C@@H](C)[C@H](OC(C)=O)[C@@H]1C)C4=O (stereo in doubt; form 1) [listing 2 of 2 here] | – | Activity (Staphylococcus aureus): Active
CO[C@H]1/C=C/O[C@@]2(C)Oc3c(C)c(O)c4c(c3C2=O)C2=NC3(CCN(C(C)(C)CC(C)(C)C)CC3)NC2=C(NC(=O)/C(C)=C\C=C\[C@H](C)[C@H](O)[C@@H](C)[C@@H](O)[C@@H](C)[C@H](OC(C)=O)[C@@H]1C)C4=O | 0.03 µg/mL (≈ 0.0332 µM) | –
CO[C@H]1/C=C/O[C@@]2(C)Oc3c(C)c(O)c4c(c3C2=O)C2=NC3(CCN(CC(=O)N(C)C)CC3)NC2=C(NC(=O)/C(C)=C\C=C\[C@H](C)[C@H](O)[C@@H](C)[C@@H](O)[C@@H](C)[C@H](OC(C)=O)[C@@H]1C)C4=O | 0.5 µg/mL (≈ 0.571 µM) | –
CO[C@H]1/C=C/O[C@@]2(C)Oc3c(C)c(O)c4c(c3C2=O)C2=NC3(CCN(C[C@H]5CCCO5)CC3)NC2=C(NC(=O)/C(C)=C\C=C\[C@H](C)[C@H](O)[C@@H](C)[C@@H](O)[C@@H](C)[C@H](OC(C)=O)[C@@H]1C)C4=O | 0.125 µg/mL (≈ 0.143 µM) | –
CO[C@H]1/C=C/O[C@@]2(C)Oc3c(C)c(O)c4c(c3C2=O)C2=NC3(CCN(CCc5ccccc5)CC3)NC2=C(NC(=O)/C(C)=C\C=C\[C@H](C)[C@H](O)[C@@H](C)[C@@H](O)[C@@H](C)[C@H](OC(C)=O)[C@@H]1C)C4=O | 0.5 µg/mL (≈ 0.559 µM) | Activity (Staphylococcus aureus): Active
CCOC(=O)N1CCC2(CC1)N=C1C(=C3NC(=O)/C(C)=C\C=C\[C@H](C)[C@H](O)[C@@H](C)[C@@H](O)[C@@H](C)[C@H](OC(C)=O)[C@H](C)[C@@H](OC)/C=C/O[C@@]4(C)Oc5c(C)c(O)c(c1c5C4=O)C3=O)N2 | 8 µg/mL (≈ 9.27 µM) | –
CO[C@H]1/C=C/O[C@@]2(C)Oc3c(C)c(O)c4c(c3C2=O)C2=NC3(CCN(C5CC5)CC3)NC2=C(NC(=O)/C(C)=C\C=C\[C@H](C)[C@H](O)[C@@H](C)[C@@H](O)[C@@H](C)[C@H](OC(C)=O)[C@@H]1C)C4=O (stereo in doubt; form 2) | – | MIC (Acinetobacter baumannii [2]; 20 h): 0.001 µg/mL (≈ 0.0012 µM)
CO[C@H]1/C=C/O[C@@]2(C)Oc3c(C)c(O)c4c(c3C2=O)C2=NC3(CC[N+](C)(C)CC3)NC2=C(NC(=O)/C(C)=C\C=C\[C@H](C)[C@H](O)[C@@H](C)[C@@H](O)[C@@H](C)[C@H](OC(C)=O)[C@@H]1C)C4=O.[I-] | 8 µg/mL | –
CO[C@H]1/C=C/O[C@@]2(C)Oc3c(C)c(O)c4c(c3C2=O)C2=NC3(CCN(CC5CCCCC5)CC3)NC2=C(NC(=O)/C(C)=C\C=C\[C@H](C)[C@H](O)[C@@H](C)[C@@H](O)[C@@H](C)[C@H](OC(C)=O)[C@@H]1C)C4=O (stereo in doubt; form 2) | – | MIC (Acinetobacter baumannii [2]; 20 h): 0.03 µg/mL (≈ 0.0338 µM)
COC(=O)CCCN1CCC2(CC1)N=C1C(=C3NC(=O)/C(C)=C\C=C\[C@H](C)[C@H](O)[C@@H](C)[C@@H](O)[C@@H](C)[C@H](OC(C)=O)[C@H](C)[C@@H](OC)/C=C/O[C@@]4(C)Oc5c(C)c(O)c(c1c5C4=O)C3=O)N2 | 0.5 µg/mL (≈ 0.561 µM) | –
CO[C@H]1/C=C/O[C@@]2(C)Oc3c(C)c(O)c4c(c3C2=O)C2=NC3(CCN(C5CCCCC5C)CC3)NC2=C(NC(=O)/C(C)=C\C=C\[C@H](C)[C@H](O)[C@@H](C)[C@@H](O)[C@@H](C)[C@H](OC(C)=O)[C@@H]1C)C4=O (some centres undefined) | 0.125 µg/mL (≈ 0.141 µM) | –
C#CCCN1CCC2(CC1)N=C1C(=C3NC(=O)/C(C)=C\C=C\[C@H](C)[C@H](O)[C@@H](C)[C@@H](O)[C@@H](C)[C@H](OC(C)=O)[C@H](C)[C@@H](OC)/C=C/O[C@@]4(C)Oc5c(C)c(O)c(c1c5C4=O)C3=O)N2 | 0.004 µg/mL (≈ 0.00475 µM) | –
COCCN1CCC2(CC1)N=C1C(=C3NC(=O)/C(C)=C\C=C\[C@H](C)[C@H](O)[C@@H](C)[C@@H](O)[C@@H](C)[C@H](OC(C)=O)[C@H](C)[C@@H](OC)/C=C/O[C@@]4(C)Oc5c(C)c(O)c(c1c5C4=O)C3=O)N2 | 0.016 µg/mL (≈ 0.0188 µM) | –
CO[C@H]1/C=C/O[C@@]2(C)Oc3c(C)c(O)c4c(c3C2=O)C2=NC3(CCN(CCN5CCOCC5)CC3)NC2=C(NC(=O)/C(C)=C\C=C\[C@H](C)[C@H](O)[C@@H](C)[C@@H](O)[C@@H](C)[C@H](OC(C)=O)[C@@H]1C)C4=O | 1 µg/mL (≈ 1.11 µM) | –
